Measured values from ChEMBL document CHEMBL1287747, “Highly active antimycobacterial derivatives of benzoxazine” (2010).
In brackets after ≈: the same amount, converted by molar mass.

Legend:
Format in all cases: functional
[1] = tested on: Mycobacterium kansasii; test: Antimycobacterial activity against Mycobacterium kansasii 6509/96 after 21 days by microdilution method; settings: 6509/96, 504 h
In short: (§1)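 Clinical isolate that, unlike the standard strain, is not isoniazid-resistant. Tested by dilution micromethod in Šula semisynthetic medium, with compounds added in DMSO at final 1000 down to 0.25 µmol/L in twofold steps. Löwenstein-Jensen plate used as inoculum sterility and growth control. Incubated at 37 °C and read at 14 and 21 days. MIC is the lowest concentration inhibiting growth.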

[2] = tested on: Mycobacterium kansasii; test: Antimycobacterial activity against Mycobacterium kansasii CNCTC My 235/80 after 21 days by microdilution method; settings: CNCTC My 235/80, 504 h
In short: (§2)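 Strains from the Czech National Collection of Type Cultures, tested by dilution micromethod in Šula semisynthetic medium. Incubated at 37 °C and read at 14 and 21 days. MIC is the lowest concentration inhibiting growth.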

[3] = tested on: Mycobacterium tuberculosis; test: Antimycobacterial activity against Mycobacterium tuberculosis CNCTC My 331/88 after 21 days by microdilution method; settings: CNCTC My 331/88, 504 h; in short: as §2
[4] = tested on: Mycobacterium tuberculosis; test: Antimycobacterial activity against Mycobacterium tuberculosis CNCTC My 331/88 after 14 days by microdilution method; settings: CNCTC My 331/88, 336 h; in short: as §2
[5] = tested on: Mycobacterium kansasii; test: Antimycobacterial activity against Mycobacterium kansasii 6509/96 after 14 days by microdilution method; settings: 6509/96, 336 h; in short: as §1
[6] = tested on: Mycobacterium avium; test: Antimycobacterial activity against Mycobacterium avium CNCTC My 330/88 after 21 days by microdilution method; settings: CNCTC My 330/88, 504 h; in short: as §2
[7] = tested on: Mycobacterium avium; test: Antimycobacterial activity against Mycobacterium avium CNCTC My 330/88 after 14 days by microdilution method; settings: CNCTC My 330/88, 336 h; in short: as §2
[8] = tested on: Mycobacterium kansasii; test: Antimycobacterial activity against Mycobacterium kansasii CNCTC My 235/80 after 14 days by microdilution method; settings: CNCTC My 235/80, 336 h; in short: as §2

| SMILES | MIC [1] [µM] | MIC [2] [µM] | MIC [3] [µM] | MIC [4] [µM] | MIC [5] [µM] | MIC [6] [µM] | MIC [7] [µM] | MIC [8] [µM] |
| --- | --- | --- | --- | --- | --- | --- | --- | --- |
| CCC(C)c1ccc(-n2c(=O)oc3ccc(Br)cc3c2=O)cc1 (stereo not given) | 16 (≈ 5.99 µg/mL) | 8 (≈ 2.99 µg/mL) | 8 (≈ 2.99 µg/mL) | 4 (≈ 1.5 µg/mL) | 8 (≈ 2.99 µg/mL) | 32 (≈ 12 µg/mL) | 16 (≈ 5.99 µg/mL) | 8 (≈ 2.99 µg/mL) |
| CCC(C)c1ccc(-n2c(=O)oc3ccc(Cl)cc3c2=O)cc1 (stereo not given) | 16 (≈ 5.28 µg/mL) | 16 (≈ 5.28 µg/mL) | 8 (≈ 2.64 µg/mL) | 4 (≈ 1.32 µg/mL) | 16 (≈ 5.28 µg/mL) | 32 (≈ 10.6 µg/mL) | 32 (≈ 10.6 µg/mL) | 16 (≈ 5.28 µg/mL) |
| CCC(C)c1ccc(-n2c(=O)oc3cc(Cl)ccc3c2=O)cc1 (stereo not given) | 8 (≈ 2.64 µg/mL) | 8 (≈ 2.64 µg/mL) | 4 (≈ 1.32 µg/mL) | 4 (≈ 1.32 µg/mL) | 8 (≈ 2.64 µg/mL) | 8 (≈ 2.64 µg/mL) | 8 (≈ 2.64 µg/mL) | 8 (≈ 2.64 µg/mL) |
| CC(C)(C)c1ccc(-n2c(=O)oc3cc(Cl)ccc3c2=O)cc1 | 8 (≈ 2.64 µg/mL) | 16 (≈ 5.28 µg/mL) | 4 (≈ 1.32 µg/mL) | 4 (≈ 1.32 µg/mL) | 8 (≈ 2.64 µg/mL) | 8 (≈ 2.64 µg/mL) | 4 (≈ 1.32 µg/mL) | 8 (≈ 2.64 µg/mL) |
| CCC(C)c1ccc(-n2c(=O)oc3cc(Cl)ccc3c2=S)cc1 (stereo not given) | 2 (≈ 0.692 µg/mL) | 8 (≈ 2.77 µg/mL) | 2 (≈ 0.692 µg/mL) | 1 (≈ 0.346 µg/mL) | 1 (≈ 0.346 µg/mL) | 8 (≈ 2.77 µg/mL) | 8 (≈ 2.77 µg/mL) | 4 (≈ 1.38 µg/mL) |
| CCCCc1ccc(-n2c(=O)oc3ccc(Cl)cc3c2=S)cc1 | 4 (≈ 1.38 µg/mL) | 16 (≈ 5.53 µg/mL) | 2 (≈ 0.692 µg/mL) | 1 (≈ 0.346 µg/mL) | 4 (≈ 1.38 µg/mL) | 16 (≈ 5.53 µg/mL) | 8 (≈ 2.77 µg/mL) | 8 (≈ 2.77 µg/mL) |
| CC(C)(C)c1ccc(-n2c(=O)oc3cc(Cl)ccc3c2=S)cc1 | 4 (≈ 1.38 µg/mL) | 8 (≈ 2.77 µg/mL) | 2 (≈ 0.692 µg/mL) | 2 (≈ 0.692 µg/mL) | 2 (≈ 0.692 µg/mL) | 8 (≈ 2.77 µg/mL) | 4 (≈ 1.38 µg/mL) | 4 (≈ 1.38 µg/mL) |
| CCc1ccc(-n2c(=S)oc3ccc(Br)cc3c2=S)cc1 | 8 (≈ 3.03 µg/mL) | 16 (≈ 6.05 µg/mL) | 2 (≈ 0.757 µg/mL) | 1 (≈ 0.378 µg/mL) | 4 (≈ 1.51 µg/mL) | 62.5 (≈ 23.6 µg/mL) | 62.5 (≈ 23.6 µg/mL) | 8 (≈ 3.03 µg/mL) |
| CC(C)c1ccc(-n2c(=S)oc3cc(Cl)ccc3c2=S)cc1 | 4 (≈ 1.39 µg/mL) | 8 (≈ 2.78 µg/mL) | 1 (≈ 0.348 µg/mL) | 0.5 (≈ 0.174 µg/mL) | 4 (≈ 1.39 µg/mL) | 8 (≈ 2.78 µg/mL) | 8 (≈ 2.78 µg/mL) | 4 (≈ 1.39 µg/mL) |
| NNC(=O)c1ccncc1 [ISONIAZID] | 8 (≈ 1.1 µg/mL) | > 250 | 0.5 (≈ 0.0686 µg/mL) | 0.5 (≈ 0.0686 µg/mL) | 8 (≈ 1.1 µg/mL) | > 250 | > 250 | > 250 |
